Laboratory results: ChEMBL document CHEMBL6182897, “Salamandamide Lipodipeptides Are Biosynthetic Intermediate Shunt Products of the Nonamodular Nonribosomal Peptide Assembly Lines of the Viscosin Family” (J Nat Prod, 2025)
Activity calls are given as the source filed them. No cut-off for these calls is given here.

Experiments:
Nakaseomyces glabratus = assay: Antifungal activity against Candida glabrata Tu04 assessed as inhibition of fungal growth incubated for 48 hrs by TECAN M200 microtiter plate reader analysis; format: functional, organism-based
Outline: (§1)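 EUCAST broth microdilution with direct colony suspension inoculum of 0.5–2.5 × 10^5 CFU/mL, using clinical Candida isolates. Medium was MOPS-buffered RPMI 1640 with glucose to a final 2%, pH 7.0. Plates incubated 48 h at 37 °C, then read at 530 nm to give MIC.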

Candida tropicalis = assay: Antifungal activity against Candida tropicalis Tu05 assessed as inhibition of fungal growth incubated for 48 hrs by TECAN M200 microtiter plate reader analysis; format: functional, organism-based; outline: as §1
Homo sapiens = organism: Homo sapiens; assay: Inhibition of human leukocyte elastase using MeoSuc-Ala-Ala-Pro-Val-AMC as substrate incubated for 10 mins
Caco-2 [1] = assay: Cytotoxicity against human Caco-2 cells assessed as cell count up to 10 uM measured after 48 hrs by Hoechst dye based analysis; format: toxicity; conditions: caco-2, 48 h
Caco-2 [2] = assay: Cytotoxicity against human Caco-2 cells assessed as cell count up to 10 uM by Hoechst dye based analysis; format: toxicity; conditions: caco-2, 10 µM
Staphylococcus aureus = assay: Antibacterial activity against Staphylococcus aureus ATCC29213 assessed as bacterial growth inhibition incubated for overnight by CLSI-protocol based broth micro-dilution assay; format: functional, organism-based
Outline: (§2)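 Broth microdilution MIC in cation-adjusted Mueller-Hinton medium, following CLSI. Compound in 2-fold serial dilution; bacteria at a final 5 × 10^5 CFU/mL. Incubated overnight at 37 °C. MIC taken as the lowest concentration preventing visible growth.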

Candida albicans [3] = assay: Antifungal activity against Candida albicans ATCC90028 assessed as inhibition of fungal growth incubated for 48 hrs by TECAN M200 microtiter plate reader analysis; format: functional, organism-based; outline: as §1
HeLa = assay: Cytotoxicity against human HeLa cells measured after 24 hrs by resazurin staining based analysis; format: functional, cell-based
Outline: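 HeLa cells in RPMI with 10% FBS were seeded at 1 × 10^4 per well onto 2-fold compound dilutions, run in duplicate. Incubation was 24 h at 37 °C, 5% CO2. Resazurin was then added (200 μM final) and incubated overnight. Resorufin fluorescence (ex 560/em 600 nm) was read relative to untreated control.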

Enterococcus faecium [4] = assay: Antibacterial activity against Enterococcus faecium BM4147-1 assessed as bacterial growth inhibition incubated for overnight by CLSI-protocol based broth micro-dilution assay; format: functional, organism-based; outline: as §2
Enterococcus faecium [5] = assay: Antibacterial activity against Enterococcus faecium K209.5 assessed as bacterial growth inhibition incubated for overnight by CLSI-protocol based broth micro-dilution assay; format: functional, organism-based; outline: as §2
Enterococcus faecalis = assay: Antibacterial activity against Enterococcus faecalis ATCC29212 assessed as bacterial growth inhibition incubated for overnight by CLSI-protocol based broth micro-dilution assay; format: functional, organism-based; outline: as §2
Klebsiella aerogenes = assay: Antibacterial activity against Enterobacter aerogenes ATCC13048 assessed as bacterial growth inhibition incubated for overnight by CLSI-protocol based broth micro-dilution assay; format: functional, organism-based; outline: as §2
Enterococcus faecium [6] = assay: Antibacterial activity against vancomycin-resistant Enterococcus faecium U200 assessed as bacterial growth inhibition incubated for overnight by CLSI-protocol based broth micro-dilution assay; format: functional, organism-based
Outline: (§3)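 Broth microdilution per CLSI in cation-adjusted Mueller-Hinton medium (casein, beef extract, starch). Twofold serial compound dilutions were inoculated at a final 5 × 10^5 CFU/mL and incubated overnight at 37 °C. MIC was the lowest concentration with no visible growth.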

Bacillus subtilis = assay: Antibacterial activity against Bacillus subtilis 168 assessed as bacterial growth inhibition incubated for overnight by CLSI-protocol based broth micro-dilution assay; format: functional, organism-based; outline: as §2
Enterococcus faecium [7] = assay: Antibacterial activity against vancomycin-resistant Enterococcus faecium BM4147 assessed as bacterial growth inhibition incubated for overnight by CLSI-protocol based broth micro-dilution assay; format: functional, organism-based; outline: as §3
Enterococcus faecium [8] = assay: Antibacterial activity against vancomycin-resistant Enterococcus faecium 6011 assessed as bacterial growth inhibition incubated for overnight by CLSI-protocol based broth micro-dilution assay; format: functional, organism-based; outline: as §3
Enterococcus faecium [9] = assay: Antibacterial activity against Enterococcus faecium 115.2 assessed as bacterial growth inhibition incubated for overnight by CLSI-protocol based broth micro-dilution assay; format: functional, organism-based; outline: as §2
Klebsiella pneumoniae = assay: Antibacterial activity against Klebsiella pneumoniae ATCC12657 assessed as bacterial growth inhibition incubated for overnight by CLSI-protocol based broth micro-dilution assay; format: functional, organism-based; outline: as §2
Candida albicans [10] = assay: Antifungal activity against Candida albicans Tu02 assessed as inhibition of fungal growth incubated for 48 hrs by TECAN M200 microtiter plate reader analysis; format: functional, organism-based; outline: as §1
[11] = molecular target: Procathepsin L (Homo sapiens) (UniProt P07711); assay: Inhibition of human Cathepsin L using Z-Phe-Arg-pNA as substrate incubated for 60 mins
[12] = tested on: Severe acute respiratory syndrome coronavirus 2; assay: Inhibition of SARS CoV-2 MPro using Boc-Abu-Tle-Leu-Gln-AMC as substrate incubated for 10 mins
Outline: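 Purified SARS-CoV-2 main protease (cysteine protease) was assayed with a fluorogenic peptide substrate. AMC release was followed continuously over 10 min.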

Neisseria gonorrhoeae [13] = assay: Antibacterial activity against Neisseria gonorrhoeae ATCC19424 assessed as bacterial growth inhibition incubated for overnight by CLSI-protocol based broth micro-dilution assay; format: functional, organism-based
Outline: (§4)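 Neisseria MIC by CLSI broth microdilution in cation-adjusted Mueller-Hinton medium supplemented with 2.5% fetal bovine serum. Compound in 2-fold serial dilution; final inoculum 5 × 10^5 CFU/mL. Incubated overnight at 37 °C. MIC is the lowest concentration with no visible growth.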

Escherichia coli [14] = assay: Antibacterial activity against Escherichia coli C600 harboring Tn10 deltalpxC deltatolC mutant assessed as bacterial growth inhibition incubated for overnight by CLSI-protocol based broth micro-dilution assay; format: functional, organism-based; outline: as §3
Candida albicans [15] = assay: Antifungal activity against Candida albicans Tu01 assessed as inhibition of fungal growth incubated for 48 hrs by TECAN M200 microtiter plate reader analysis; format: functional, organism-based; outline: as §1
Escherichia coli [16] = assay: Antibacterial activity against Escherichia coli ATCC25922 assessed as bacterial growth inhibition incubated for overnight by CLSI-protocol based broth micro-dilution assay; format: functional, organism-based; outline: as §2
Neisseria gonorrhoeae [17] = assay: Antibacterial activity against Neisseria gonorrhoeae S1441 assessed as bacterial growth inhibition incubated for overnight by CLSI-protocol based broth micro-dilution assay; format: functional, organism-based; outline: as §4
Candida albicans [18] = assay: Antifungal activity against Candida albicans Tu03 assessed as inhibition of fungal growth incubated for 48 hrs by TECAN M200 microtiter plate reader analysis; format: functional, organism-based; outline: as §1
Acinetobacter baumannii = assay: Antibacterial activity against Acinetobacter baumannii 09987 assessed as bacterial growth inhibition incubated for overnight by CLSI-protocol based broth micro-dilution assay; format: functional, organism-based; outline: as §2
Pseudomonas aeruginosa = assay: Antibacterial activity against Pseudomonas aeruginosa ATCC27853 assessed as bacterial growth inhibition incubated for overnight by CLSI-protocol based broth micro-dilution assay; format: functional, organism-based; outline: as §2
SARS-CoV-2 [19] = assay: Antiviral activity against SARS-CoV-2 expressing mNeonGreen infected in human Caco-2 cells at 0.26 MOI assessed as reduction in infection rate at 2.5 to 10 uM for 48 hrs post infection by Hoechst dye based analysis relative to control; format: functional, Severe acute respiratory syndrome coronavirus 2; parameters: scale not given: the % may be the effect or the level left; conditions: dose 2.5-10 µM
SARS-CoV-2 [20] = assay: Antiviral activity against SARS-CoV-2 expressing mNeonGreen infected in Caco-2 cells at 0.26 MOI assessed as reduction in infection rate for 48 hrs post infection by Hoechst dye based analysis; format: functional, organism-based; conditions: Severe acute respiratory syndrome coronavirus 2, Caco-2, 48 h
[21] = Cytotoxicity against human Caco-2 cells assessed as cell count for 48 hrs by Hoechst dye based analysis; format: toxicity
SARS-CoV-2 [22] = assay: Antiviral activity against SARS-CoV-2 expressing mNeonGreen infected in human Caco-2 cells at 0.26 MOI assessed as reduction in infection rate at 5 to 10 uM pre-treated with compound for 2.5 hrs followed by viral infection and measured after 48 hrs by Hoechst dye based analysis relative to control; format: functional, Severe acute respiratory syndrome coronavirus 2; parameters: scale not given: the % may be the effect or the level left; conditions: dose 5-10 µM, time 50.5 hrs

Sequence of Procathepsin L (Homo sapiens) (P07711 114-333 limits assumed): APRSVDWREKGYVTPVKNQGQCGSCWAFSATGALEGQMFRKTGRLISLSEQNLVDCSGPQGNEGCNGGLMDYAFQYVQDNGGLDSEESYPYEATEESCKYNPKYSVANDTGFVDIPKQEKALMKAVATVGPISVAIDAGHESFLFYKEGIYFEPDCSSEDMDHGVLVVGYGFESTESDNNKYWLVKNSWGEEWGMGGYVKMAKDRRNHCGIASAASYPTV

Compound: CCCCCCC[C@@H](O)CC(=O)N[C@@H](CC(C)C)C(=O)N[C@@H](CCC(N)=O)C(=O)O
- Activity (Nakaseomyces glabratus): inactive
- Activity (Candida tropicalis): inactive
- inhibition (Homo sapiens): inactive
- Activity (Caco-2 [1]): Toxic
- Activity (Caco-2 [2]): Toxic
- Activity (Staphylococcus aureus): inactive
- Activity (Candida albicans [3]): inactive
- Activity (HeLa): inactive
- Activity (Enterococcus faecium [4]): inactive
- Activity (Enterococcus faecium [5]): inactive
- Activity (Enterococcus faecalis): inactive
- Activity (Klebsiella aerogenes): inactive
- Activity (Enterococcus faecium [6]): inactive
- Activity (Bacillus subtilis): inactive
- Activity (Enterococcus faecium [7]): inactive
- Activity (Enterococcus faecium [8]): inactive
- Activity (Enterococcus faecium [9]): inactive
- Activity (Klebsiella pneumoniae): inactive
- Activity (Candida albicans [10]): inactive
- inhibition [11]: inactive
- inhibition [12]: inactive
- Activity (Neisseria gonorrhoeae [13]): inactive
- Activity (Escherichia coli [14]): inactive
- Activity (Candida albicans [15]): inactive
- Activity (Escherichia coli [16]): inactive
- Activity (Neisseria gonorrhoeae [17]): inactive
- Activity (Candida albicans [18]): inactive
- Activity (Acinetobacter baumannii): inactive
- Activity (Pseudomonas aeruginosa): inactive

Compound: CCCCCCC[C@@H](O)CC(=O)N[C@@H](CC(C)C)C(=O)N[C@H](CCC(N)=O)C(=O)N[C@H]1C(=O)N[C@H](C(C)C)C(=O)N[C@H](CC(C)C)C(=O)N[C@H](CO)C(=O)N[C@@H](CC(C)C)C(=O)N[C@H](CO)C(=O)N[C@@H]([C@@H](C)CC)C(=O)O[C@@H]1C
- Activity (SARS-CoV-2 [19]): 60%
- Activity (Caco-2 [1]): Non-toxic
- Activity (Caco-2 [2]): Non-toxic
- EC50 (SARS-CoV-2 [20]): 3.3 µM
- CC50 at 48 h [21]: > 20 µM
- Activity (SARS-CoV-2 [22]): 85%
